Data as given in ChEMBL document CHEMBL3244117, “Pyridine derivatives as potent inducers of erythroid differentiation in Friend leukemia cells” (1978).

Columns and labels:
Type in all cases: functional, Leukemia cell
[1] = Induction of erythroid differentiation in DBA/2J mouse Friend erythroleukemia cells assessed as concentration required for maximum proportion of benzidine positive cells after 6 days
Method in brief: (§1)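 Log-phase Friend leukemia cells seeded at 10⁵ cells/mL in DMEM + 10% fetal calf serum, 37 °C, 10% CO₂. Compound added at seeding over a range of concentrations with twofold steps, in two separate experiments. Water-insoluble agents were dissolved in 50% ethanol or acetone. Me₂SO (210 mM) was the positive control. Benzidine-positive cells were scored on day 6 with benzidine peroxide stain.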

[2] = Induction of erythroid differentiation in DBA/2J mouse Friend erythroleukemia cells assessed as hemoglobin level per 10^7 cells after 3 to 6 days relative to control
Method in brief: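 On day 6, cultures that contained benzidine-positive cells were centrifuged at 350g for 10 min. Cells were washed twice in phosphate-buffered 0.9% NaCl, pH 7.4, then sonicated. Total hemoglobin was measured from absorbance at 515 nm after the lysate was incubated with benzidine, and expressed per 10⁷ cells. Cells had been seeded at 10⁵ cells/mL with compound added at seeding, 37 °C.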

[3] = Induction of erythroid differentiation in DBA/2J mouse Friend erythroleukemia cells assessed as benzidine positive cells after 6 days relative to control; parameters: concentration or dose not given beside the values; method in brief: as §1
[4] = Induction of erythroid differentiation in DBA/2J mouse Friend erythroleukemia cells assessed as cell growth after 3 days relative to control; parameters: concentration or dose not given beside the values
Method in brief: (§2)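 Cells were seeded at 10⁵ cells/mL with compound added at seeding, in two separate experiments using twofold concentration steps. Incubation was at 37 °C. Cell number was counted with a Coulter counter on day 3, and cell counts were also taken on day 6. Growth is expressed as a percentage of untreated control cultures.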

[5] = Induction of erythroid differentiation in DBA/2J mouse Friend erythroleukemia cells assessed as cell growth after 6 days relative to control; parameters: concentration or dose not given beside the values; method in brief: as §2

| Structure (SMILES) | Activity [1] [mM] | Activity [2] [µg] | Activity [3] [%] | Activity [4] [%] | Activity [5] [%] |
| --- | --- | --- | --- | --- | --- |
| CC(=O)Nc1cccnc1 | 8 | 14.4 | 43 | 58 | 95 |
| CC(=O)Nc1ccccn1 | 2 | 30.6 | 72 | 65 | 95 |
| Cn1ccccc1=O | 2 | – | 74 | 23 | 95 |
| CC(=O)Nc1cccc(NC(C)=O)n1 | 4 | 8.6 | 28 | 80 | 95 |
| [O-][n+]1ccc(-c2ccccc2)cc1 | 0.4 | <0.5 | <1 | 26 | 95 |
| CC(=O)NCc1ccccn1 | 15 | 30 | 68 | 36 | 95 |
| CC(=O)NCCc1ccccn1 | 10 | 28 | 60 | 33 | 95 |
| CC(=O)Nc1cc(-c2ccccc2)ccn1 | 0.04 | – | 8 | 21 | 95 |
| CC(=O)Nc1cccc[n+]1[O-] | 10 | 22.6 | 43 | 74 | 95 |
| CC(=O)Nc1ccc[n+]([O-])c1 | 10 | 15.6 | 35 | 74 | 95 |
| CC(=O)Nc1cc(-c2ccccc2)cc[n+]1[O-] | 1 | 12.2 | 17 | 17 | 95 |
| CC(=O)Nc1cccc(=O)n1C | 16 | 22.2 | 73 | 55 | 95 |
| CC(=O)Nc1ccc(=O)n(C)c1 | 2 | 33.8 | 67 | 91 | 95 |
| CC(=O)Nc1ccc(=O)[nH]c1 | 1 | – | 16 | 26 | 95 |
| CC(=O)Nc1cccc(=O)[nH]1 | 2 | – | 4 | 22 | 95 |
| Oc1ccccn1 | 8.6 | – | 26 | 11 | 95 |
| C[S+](C)[O-] [DIMETHYL SULFOXIDE] | 210 | 31.2 | 80 | 60 | – |
